# Assay results reported in publication PMC6745485 (Heliyon, 2019).
# Several values for one entry are separate records, joined by “and”; a condition that tells them apart may be missing. Equal values may be shown once. Entries after “also recorded” stand apart in the source; their conditions may differ.
# Legend:
# rat CAR [1] = molecular target: T1, rat CAR (Rattus norvegicus, UniProt Q9QUS1); settings: ref Omiecinski et al., 2011a; cited from earlier work
# T1 sequence (Q9QUS1 1-358): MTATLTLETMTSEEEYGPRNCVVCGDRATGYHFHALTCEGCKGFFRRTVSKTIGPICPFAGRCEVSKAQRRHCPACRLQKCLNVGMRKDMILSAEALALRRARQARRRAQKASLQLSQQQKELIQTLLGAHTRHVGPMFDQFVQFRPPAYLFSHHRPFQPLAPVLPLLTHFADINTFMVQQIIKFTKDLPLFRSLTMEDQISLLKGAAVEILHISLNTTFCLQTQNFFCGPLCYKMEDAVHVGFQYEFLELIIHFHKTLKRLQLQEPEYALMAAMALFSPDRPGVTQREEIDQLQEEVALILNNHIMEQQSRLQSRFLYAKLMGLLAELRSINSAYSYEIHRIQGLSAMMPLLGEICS
# rat PXR [2] = molecular target: T2, rat PXR (Rattus norvegicus, UniProt Q9R1A7); format: cell-based; settings: microsomes of PB- and MC-treated rats, NADPH, vs boiled microsomes
# T2 sequence (Q9R1A7 1-431): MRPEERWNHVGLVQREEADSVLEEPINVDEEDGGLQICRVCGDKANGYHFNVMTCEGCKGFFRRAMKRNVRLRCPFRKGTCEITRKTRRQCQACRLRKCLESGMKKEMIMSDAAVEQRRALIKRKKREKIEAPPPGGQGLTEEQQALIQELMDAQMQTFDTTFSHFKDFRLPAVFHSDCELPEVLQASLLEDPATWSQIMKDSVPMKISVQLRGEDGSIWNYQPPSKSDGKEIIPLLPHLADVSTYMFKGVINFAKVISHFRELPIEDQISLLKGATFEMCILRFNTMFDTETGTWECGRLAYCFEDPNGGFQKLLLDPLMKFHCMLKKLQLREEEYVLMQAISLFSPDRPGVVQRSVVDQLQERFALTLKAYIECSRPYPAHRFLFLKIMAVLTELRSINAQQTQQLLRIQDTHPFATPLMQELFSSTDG
# Procedure, shortened: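 Test compound (1 μmol) incubated 30 min at 37 °C in 0.1 M K,Na-phosphate pH 7.4. Mix held an NADPH-generating system and liver microsomes (60 mg protein) from male SD rats given PB 80 mg/kg i.p. plus MC 25 mg/kg p.o. daily for 3 d. Boiled microsomes were the control. Ethyl acetate extract went into DMSO and onto transfected COS-1 cells for 24 h. Normalized firefly/Renilla fold vs vehicle; n=3, t-test.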
# rat CAR [3] = molecular target: T1, rat CAR; assay: Rat CAR reporter gene assay in COS-1 cells; format: cell-based; settings: for Agonistic activity REC20 CAR: concentration showing 20% of the agonistic activity of 30 μM artemisinin; for Agonistic activity REC20 CAR / Inverse agonistic activity RIC20 CAR: ±SD; for Inverse agonistic activity RIC20 CAR: concentration showing 80% of the activity of the vehicle control; for CAR agonistic activity (in words) / CAR inverse agonistic activity (in words): up to 30 μM
# rat PPARα = molecular target: T3, rat PPARα (Rattus norvegicus, UniProt P37230); assay: Rat PPARα reporter gene assay in COS-1 cells; format: cell-based; settings: for Agonistic activity REC20 PPARα: concentration showing 20% of the agonistic activity of 30 μM BZF, ±SD; for PPARα agonistic activity (in words): up to 30 μM
# T3 sequence (P37230 1-468): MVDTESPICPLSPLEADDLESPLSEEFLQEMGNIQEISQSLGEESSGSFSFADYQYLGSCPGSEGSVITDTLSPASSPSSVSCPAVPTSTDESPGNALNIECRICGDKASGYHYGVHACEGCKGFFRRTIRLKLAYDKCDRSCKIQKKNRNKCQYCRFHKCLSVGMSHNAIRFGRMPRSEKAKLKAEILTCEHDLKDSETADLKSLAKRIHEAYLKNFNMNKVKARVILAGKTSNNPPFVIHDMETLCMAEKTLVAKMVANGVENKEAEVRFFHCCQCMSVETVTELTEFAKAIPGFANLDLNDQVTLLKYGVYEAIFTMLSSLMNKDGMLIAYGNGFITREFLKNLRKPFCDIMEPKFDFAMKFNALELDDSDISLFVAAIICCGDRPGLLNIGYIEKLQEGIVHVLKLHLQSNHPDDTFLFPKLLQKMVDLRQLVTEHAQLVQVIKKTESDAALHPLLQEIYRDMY
# rat PXR [4] = molecular target: T2, rat PXR; assay: Rat PXR reporter gene assay in COS-1 cells; format: cell-based; settings: for Agonistic activity REC20 PXR: concentration showing 20% of the agonistic activity of 1 μM PCN, ±SD; for PXR agonistic activity (in words): up to 30 μM
# Procedure, shortened: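 COS-1 cells (1×10^4/well) co-transfected with rat PXR expression, reporter and Renilla control plasmids via jetPEI. After 24 h, test compound or 0.1% DMSO added in serum-free D-MEM for 24 h. Dual-luciferase read-out, firefly normalized to Renilla, fold vs vehicle. REC20: concentration reaching 20% of 1 μM PCN activity. Mean ± SD, ≥3 experiments in duplicate; Dunnett's test.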
# mouse CAR = settings: ref Baldwin and Roling (2009); cited from earlier work
# human CAR = settings: ref Baldwin and Roling (2009); cited from earlier work
smiles,measurement,setting,value
"Clc1ccc(-c2nc3sccn3c2C=NOCc2ccc(Cl)c(Cl)c2)cc1 [CITCO, 6-(4-chlorophenyl)imidazo[2,1-b][1,3]thiazole-5-carbaldehyde O-(3,4-dichlorobenzyl)oxime]",Rat CAR activity,rat CAR [1],inactive toward rat CAR
CC1(C)[C@H](C(=O)OCc2cccc(Oc3ccccc3)c2)[C@@H]1C=C(Cl)Cl [cis-permethrin],Change of PXR activity upon incubation with rat liver microsomes,rat PXR [2],decreased
same,Agonistic activity REC20 CAR,rat CAR [3],- ^c (No effect (REC20 > 30 μM))
same,Inverse agonistic activity RIC20 CAR,rat CAR [3],- ^c (No effect (REC20 > 30 μM))
same,CAR agonistic activity (in words),rat CAR [3],showed CAR agonistic activity at higher concentrations; also recorded: weak CAR agonistic activity
same,Agonistic activity REC20 PPARα,rat PPARα,- ^c (No effect (REC20 > 30 μM))
same,"PXR activity, fold compared with the control",rat PXR [4]; concentration range 1–30 μM,about 3 fold
same,Agonistic activity REC20 PXR,rat PXR [4],0.329 ± 0.0472 µM
CC1(C)[C@H](C(=O)O[C@H](C#N)c2cccc(Oc3ccccc3)c2)[C@@H]1C=C(Br)Br [deltamethrin],Change of PXR activity upon incubation with rat liver microsomes,rat PXR [2],decreased
same,Agonistic activity REC20 PPARα,rat PPARα,- ^c (No effect (REC20 > 30 μM))
same,Agonistic activity REC20 PXR,rat PXR [4],0.156 ± 0.0216 µM
"CC(=O)[C@H]1[C@H](C#N)C[C@H]2[C@@H]3CC=C4C[C@@H](O)CC[C@]4(C)[C@H]3CC[C@@]21C [PCN, 5-Pregnen-3β-ol-20-one-16α-carbonitrile, reference compound]","PXR luciferase activity, fold compared to DMSO-treated cells",rat PXR [4]; 1 μM,3.2 fold
same,Agonistic activity REC20 PXR,rat PXR [4],0.0887 ± 0.0118 µM
CC1(C)[C@H](C=C(Cl)Cl)[C@H]1C(=O)OCc1cccc(Oc2ccccc2)c1 [trans-permethrin],Change of PXR activity upon incubation with rat liver microsomes,rat PXR [2],decreased
same,Agonistic activity REC20 CAR,rat CAR [3],4.19 µM and 4.19 ± 3.26 µM
same,Inverse agonistic activity RIC20 CAR,rat CAR [3],- ^c (No effect (REC20 > 30 μM))
same,CAR agonistic activity (in words),rat CAR [3],showed CAR agonistic activity at higher concentrations; also recorded: weak CAR agonistic activity
same,Agonistic activity REC20 PPARα,rat PPARα,- ^c (No effect (REC20 > 30 μM))
same,"PXR activity, fold compared with the control",rat PXR [4]; 1 μM or lower,about 2 fold
same,"PXR activity, fold compared with the control",rat PXR [4]; concentration range 1–30 μM,about 3 fold
same,Agonistic activity REC20 PXR,rat PXR [4],0.674 ± 0.0526 µM
C=CCC1=C(C)C(OC(=O)C2C(C=C(C)C)C2(C)C)CC1=O (stereo not drawn) [allethrin],Change of PXR activity upon incubation with rat liver microsomes,rat PXR [2],slightly decreased
same,Agonistic activity REC20 CAR,rat CAR [3],- ^c (No effect (REC20 > 30 μM))
same,Inverse agonistic activity RIC20 CAR,rat CAR [3],- ^c (No effect (REC20 > 30 μM))
same,Agonistic activity REC20 PPARα,rat PPARα,- ^c (No effect (REC20 > 30 μM))
same,"PXR activity, fold compared with the control",rat PXR [4]; 1 μM or lower,about 2 fold
same,"PXR activity, fold compared with the control",rat PXR [4]; concentration range 1–30 μM,about 3 fold
same,Agonistic activity REC20 PXR,rat PXR [4],0.668 ± 0.129 µM
"O=Cc1cccc(Oc2ccccc2)c1 [PBAld, 3-phenoxybenzaldehyde]",Agonistic activity REC20 CAR,rat CAR [3],- ^c (No effect (REC20 > 30 μM))
same,Inverse agonistic activity RIC20 CAR,rat CAR [3],- ^c (No effect (REC20 > 30 μM))
same,CAR agonistic activity (in words),rat CAR [3],did not show CAR agonistic or inverse agonistic activity
same,CAR inverse agonistic activity (in words),rat CAR [3],did not show CAR agonistic or inverse agonistic activity
same,Agonistic activity REC20 PPARα,rat PPARα,- ^c (No effect (REC20 > 30 μM))
same,PPARα agonistic activity (in words),rat PPARα,weak activity; also recorded: more active PPARα agonists than the parent compounds
same,Agonistic activity REC20 PXR,rat PXR [4],- ^c (No effect (REC20 > 30 μM))
same,PXR agonistic activity (in words),rat PXR [4],inactive
"Clc1cnc(Oc2ccc(Oc3ncc(Cl)cc3Cl)cc2)c(Cl)c1 [TCPOBOP, 1,4-bis[2-(3,5-dichloropyridyloxy)]benzene]",Rat CAR activity,rat CAR [1],inactive toward rat CAR
CC(C)=CC1C(C(=O)OCc2cccc(Oc3ccccc3)c2)C1(C)C (stereo not drawn) [phenothrin],Change of PXR activity upon incubation with rat liver microsomes,rat PXR [2],to the control level; also recorded: significantly decreased
same,Agonistic activity REC20 CAR,rat CAR [3],- ^c (No effect (REC20 > 30 μM))
same,Inverse agonistic activity RIC20 CAR,rat CAR [3],- ^c (No effect (REC20 > 30 μM))
same,CAR inverse agonistic activity (in words),rat CAR [3],showed CAR inverse agonistic activity
same,Agonistic activity REC20 PPARα,rat PPARα,- ^c (No effect (REC20 > 30 μM))
same,Agonistic activity REC20 PXR,rat PXR [4],3.89 ± 1.03 µM
same,PXR agonistic activity (in words),rat PXR [4],relatively weak activities
CC(C)=C[C@@H]1[C@@H](C(=O)OCc2coc(Cc3ccccc3)c2)C1(C)C [bioresmethrin],Change of PXR activity upon incubation with rat liver microsomes,rat PXR [2],slightly decreased
same,Agonistic activity REC20 CAR,rat CAR [3],- ^c (No effect (REC20 > 30 μM))
same,Inverse agonistic activity RIC20 CAR,rat CAR [3],- ^c (No effect (REC20 > 30 μM))
same,CAR inverse agonistic activity (in words),rat CAR [3],showed CAR inverse agonistic activity
same,Agonistic activity REC20 PPARα,rat PPARα,- ^c (No effect (REC20 > 30 μM))
same,Agonistic activity REC20 PXR,rat PXR [4],1.92 ± 0.724 µM
same,PXR agonistic activity (in words),rat PXR [4],relatively weak activities
"C[C@@H]1CC[C@H]2[C@@H](C)C(=O)O[C@@H]3O[C@@]4(C)CC[C@@H]1[C@]32OO4 [artemisinin, reference compound]","CAR luciferase activity, fold",rat CAR [3]; 30 μM,1.9 fold
same,Agonistic activity REC20 CAR,rat CAR [3],2.53 ± 4.02 µM
"O=C(O)c1cccc(Oc2ccccc2)c1 [PBAcid, 3-phenoxybenzoic acid]",Agonistic activity REC20 CAR,rat CAR [3],- ^c (No effect (REC20 > 30 μM))
same,Inverse agonistic activity RIC20 CAR,rat CAR [3],- ^c (No effect (REC20 > 30 μM))
same,CAR agonistic activity (in words),rat CAR [3],did not show CAR agonistic or inverse agonistic activity
same,CAR inverse agonistic activity (in words),rat CAR [3],did not show CAR agonistic or inverse agonistic activity
same,Agonistic activity REC20 PPARα,rat PPARα,26.8 µM and 26.8 ± 21.3 µM
same,PPARα agonistic activity (in words),rat PPARα,dose-dependent agonistic activity; also recorded: more active PPARα agonists than the parent compounds
same,Agonistic activity REC20 PXR,rat PXR [4],- ^c (No effect (REC20 > 30 μM))
same,PXR agonistic activity (in words),rat PXR [4],inactive
CC1(C)C(C=C(Cl)Cl)C1C(=O)OC(C#N)c1cccc(Oc2ccccc2)c1 (stereo not drawn) [cypermethrin],Agonistic activity REC20 CAR,rat CAR [3],- ^c (No effect (REC20 > 30 μM))
same,Inverse agonistic activity RIC20 CAR,rat CAR [3],- ^c (No effect (REC20 > 30 μM))
same,Agonistic activity REC20 PPARα,rat PPARα,- ^c (No effect (REC20 > 30 μM))
same,"PXR activity, fold compared with the control",rat PXR [4]; 1 μM or lower,about 2 fold
same,"PXR activity, fold compared with the control",rat PXR [4]; concentration range 1–30 μM,about 3 fold
same,Agonistic activity REC20 PXR,rat PXR [4],0.468 ± 0.0267 µM
same,Mouse CAR agonistic activity,mouse CAR,agonists
same,Human CAR agonistic activity,human CAR,agonists
"CC(C)(Oc1ccc(CCNC(=O)c2ccc(Cl)cc2)cc1)C(=O)O [BZF, bezafibrate, reference compound]","PPARα luciferase activity, fold",rat PPARα; 30 μM,2.4 fold
same,Agonistic activity REC20 PPARα,rat PPARα,3.68 ± 0.0944 µM
"OCc1cccc(Oc2ccccc2)c1 [PBAlc, 3-phenoxybenzyl alcohol]",Agonistic activity REC20 CAR,rat CAR [3],- ^c (No effect (REC20 > 30 μM))
same,Inverse agonistic activity RIC20 CAR,rat CAR [3],- ^c (No effect (REC20 > 30 μM))
same,CAR agonistic activity (in words),rat CAR [3],did not show CAR agonistic or inverse agonistic activity
same,CAR inverse agonistic activity (in words),rat CAR [3],did not show CAR agonistic or inverse agonistic activity
same,Agonistic activity REC20 PPARα,rat PPARα,- ^c (No effect (REC20 > 30 μM))
same,Agonistic activity REC20 PXR,rat PXR [4],- ^c (No effect (REC20 > 30 μM))
same,PXR agonistic activity (in words),rat PXR [4],weak PXR agonistic activity
